Measured values from ChEMBL document CHEMBL4354821, “Benzisothiazolinone Derivatives as Potent Allosteric Monoacylglycerol Lipase Inhibitors That Functionally Mimic Sulfenylation of Regulatory Cysteines” (J Med Chem, 2020).
Active and inactive are the calls of the source. The rule behind the calls is not given here.

Key:
Monoglyceride lipase [1] = target: T1, Monoglyceride lipase (Rattus norvegicus, UniProt Q8R431); test: Inhibition of recombinant rat MGL expressed in human HeLa cells using 2-oleoylglycerol as substrate preincubated for 10 mins followed by substrate addition and measured after 10 mins by LC-MS analysis; type: cell-based
T1 sequence (Q8R431 whole entry): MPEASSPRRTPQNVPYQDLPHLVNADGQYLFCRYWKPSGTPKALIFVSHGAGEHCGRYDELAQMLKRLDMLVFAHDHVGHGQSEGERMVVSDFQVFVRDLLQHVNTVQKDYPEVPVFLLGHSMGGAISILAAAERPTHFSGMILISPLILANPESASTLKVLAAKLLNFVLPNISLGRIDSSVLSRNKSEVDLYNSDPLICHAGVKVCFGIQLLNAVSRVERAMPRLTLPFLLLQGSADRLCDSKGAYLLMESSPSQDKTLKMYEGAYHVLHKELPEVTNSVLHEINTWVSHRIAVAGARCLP

Monoglyceride lipase [2] = target: Monoglyceride lipase (Rattus norvegicus, UniProt Q8R431, C201A/C208A); test: Inhibition of recombinant rat MGL C201A/C208A mutant expressed in human HeLa cells using 2-oleoylglycerol as substrate preincubated for 10 mins followed by substrate addition and measured after 10 mins by LC-MS analysis
Chain of Monoglyceride lipase (Rattus norvegicus, UniProt Q8R431, C201A/C208A) (Q8R431 whole entry C201A/C208A): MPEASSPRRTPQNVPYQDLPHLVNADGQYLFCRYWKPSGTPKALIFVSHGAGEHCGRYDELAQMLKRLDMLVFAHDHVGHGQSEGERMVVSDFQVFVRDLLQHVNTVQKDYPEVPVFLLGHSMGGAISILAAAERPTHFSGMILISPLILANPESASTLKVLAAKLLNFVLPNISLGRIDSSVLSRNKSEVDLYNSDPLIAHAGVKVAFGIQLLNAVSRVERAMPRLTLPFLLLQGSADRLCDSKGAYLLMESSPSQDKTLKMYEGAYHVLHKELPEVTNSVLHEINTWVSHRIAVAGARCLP

Monoglyceride lipase [3] = target: Monoglyceride lipase (Rattus norvegicus, UniProt Q8R431, C201A); test: Inhibition of recombinant rat MGL C201A mutant expressed in human HeLa cells using 2-oleoylglycerol as substrate preincubated for 10 mins followed by substrate addition and measured after 10 mins by LC-MS analysis; type: cell-based
Chain of Monoglyceride lipase (Rattus norvegicus, UniProt Q8R431, C201A) (Q8R431 whole entry C201A): as the sequence (Q8R431 whole entry C201A/C208A) above, with A208C counted along it

Monoglyceride lipase [4] = target: Monoglyceride lipase (Rattus norvegicus, UniProt Q8R431, C208A); test: Inhibition of recombinant rat MGL C208A mutant expressed in human HeLa cells using 2-oleoylglycerol as substrate preincubated for 10 mins followed by substrate addition and measured after 10 mins by LC-MS analysis; type: cell-based
Chain of Monoglyceride lipase (Rattus norvegicus, UniProt Q8R431, C208A) (Q8R431 whole entry C208A): as the sequence (Q8R431 whole entry C201A/C208A) above, with A201C counted along it

N2a [5] = test: Protection against H2O2-induced toxicity in mouse Neuro2a cells assessed as reduction in LDH release at 1 uM preincubated for 30 mins followed by H2O2 challenge and measured after 24 hrs in presence of CB1 receptor antagonist rimonabant; type: functional, cell-based
How it was run: (§1)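 Neuro-2a cells seeded 5×10^3/well, after 24 h pretreated with agents 30 min, then H2O2 300 µM for 24 h; LDH release into medium measured by absorbance with cytotoxicity detection kit; mean ± SEM; t test or one-way ANOVA with Dunnett's.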

N2a [6] = test: Protection against H2O2-induced toxicity in mouse Neuro2a cells assessed as reduction in LDH release at 1 uM preincubated for 30 mins followed by H2O2 challenge and measured after 24 hrs; type: functional, cell-based; how it was run: as §1
[7] = Tmax in C57BL6 mouse plasma at 10 mg/kg, ip by LC-MS/MS analysis; type: ADME, organism-based
How it was run: (§2)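 Adult male C57/BL6 mice, n=4 per group, single 10 mg/kg i.p. dose, saline vehicle. Plasma and brain collected at set times after injection. Brains homogenized in acetonitrile with 0.1% formic acid and passed through lipid-removal cartridges. Compound quantified by LC-MS/MS on C18 with formic acid water/methanol step gradient; LOQ 0.1 ng/mL, linear 0.1-100.0 ng/mL.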

[8] = Drug metabolism in pH 7.4 phosphate buffered saline assessed as N-(2-phenylethyl)-2-[[2-(2-phenylethylcarbamoyl)phenyl]disulfanyl]benzamide formation at 100 uM measured after 60 mins in presence of N-(2-phenylethyl)-2-sulfanyl-benzamide by HR-MS analysis
How it was run: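 Compound 100 μM final (from 10 mM DMSO stock, 1% DMSO) with GSH 200 μM final in 10 mM PBS pH 7.4 at 37 °C; species quantified at t = 60 min by LC/UV (210/254 nm) and HR-MS (Orbitrap, ESI); mean ± SEM, n = 3-4.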

[9] = Tmax in C57BL6 mouse brain at 10 mg/kg, ip by LC-MS/MS analysis; type: ADME, organism-based; how it was run: as §2
[10] = Glutathione reactivity in pH 7.4 phosphate buffered saline assessed as GSH-adduct formation by measuring oxidized GSH level at 100 uM measured after 60 mins by HR-MS analysis; type: ADME; conditions: buffer, pH 7.4, 1 h
How it was run: (§3)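 BTZ 100 µM final (from 10 mM DMSO stock, 1% DMSO final) with GSH 200 µM final in 10 mM PBS pH 7.4 at 37.0 °C; sampled at 60 min (steady state). GSH, GSSG and BTZ quantified by LC/UV (210 nm for GSH/GSSG, 254 nm for BTZ) against PBS standard curves; products identified by HR-MS (Orbitrap). Mean ± SEM, n = 3-4.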

[11] = Ratio of drug level in brain to plasma of C57BL6 mouse at 10 mg/kg, ip by LC-MS/MS analysis; type: ADME, organism-based; how it was run: as §2
Mus musculus = test: In vivo inhibition of MGL in C57BL6 mouse assessed as increase in 2-AG level at 10 mg/kg, ip measured after 2 hrs by LC-MS/MS analysis; type: functional, organism-based
How it was run: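 Adult male C57/BL6 mice, n=4 per group, single 10 mg/kg i.p. dose, saline vehicle; brains collected 2 h post-injection; lipids extracted from homogenate and 2-AG measured by LC-MS (triple quadrupole, ESI positive, isocratic C18); two-tailed t test or ANOVA with Dunnett's.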

[12] = Glutathione reactivity in pH 7.4 phosphate buffered saline assessed as GSH-adduct formation by measuring parent compound level at 100 uM measured after 60 mins by HR-MS analysis; type: ADME; conditions: buffer, pH 7.4, 1 h, BLD = below limit of detection; how it was run: as §3
[13] = Glutathione reactivity in pH 7.4 phosphate buffered saline assessed as GSH-adduct formation by measuring GSH level at 100 uM measured after 60 mins by HR-MS analysis; type: ADME; conditions: buffer, pH 7.4, 1 h; how it was run: as §3

`CN(Cc1ccccc1)n1sc2ccccc2c1=O` gave an IC50 (Monoglyceride lipase [1]) of 189 nM.
In the case of `COC(=O)c1ccc(CNn2sc3ccccc3c2=O)cc1`, the IC50 (Monoglyceride lipase [1]) is reported as 93.9 nM.
Work on `O=c1c2ccccc2sn1NCc1ccc(-c2ccccc2)cc1` yielded an IC50 (Monoglyceride lipase [1]) of 322 nM.
With `O=c1c2ccccc2sn1CCCCCCN1CCCCC1` the IC50 (Monoglyceride lipase [1]) was 195 nM.
Work on `Cc1cccc2c(=O)n(CCc3ccccc3)sc12` yielded an IC50 (Monoglyceride lipase [1]) of 13100 nM.
Compound `O=C(O)c1ccc(CNn2sc3ccccc3c2=O)cc1` has an IC50 (Monoglyceride lipase [1]) of 278 nM.
`O=c1[nH]sc2ccccc12` showed an IC50 (Monoglyceride lipase [1]) of 306 nM.
Compound `O=c1c2ccccc2sn1NCc1ccccc1` has an IC50 (Monoglyceride lipase [1]) of 19.5 nM, an IC50 (Monoglyceride lipase [2]) of 782 nM and an IC50 (Monoglyceride lipase [3]) of 54.4 nM. The IC50 (Monoglyceride lipase [4]) was 44.9 nM.
`COc1ccc2sn(CCc3ccccc3)c(=O)c2c1` showed an IC50 (Monoglyceride lipase [1]) of 568 nM.
`COc1ccc2c(=O)n(CCc3ccccc3)sc2c1` gave an IC50 (Monoglyceride lipase [1]) of 512 nM.
Work on `O=c1c2ccccc2sn1NCCCCCCNn1sc2ccccc2c1=O` yielded an IC50 (Monoglyceride lipase [1]) of 16.8 nM, an IC50 (Monoglyceride lipase [2]) of 2080 nM and an IC50 (Monoglyceride lipase [3]) of 114 nM. It also gave an IC50 (Monoglyceride lipase [4]) of 82.7 nM.
For `O=c1c2ccc(O)cc2sn1CCc1ccccc1`, the IC50 (Monoglyceride lipase [1]) was 2550 nM.
For `O=c1c2ccc([N+](=O)[O-])cc2sn1CCc1ccccc1`, the IC50 (Monoglyceride lipase [1]) was 238 nM.
In the case of `O=C(Oc1ccc([N+](=O)[O-])cc1)N1CCC(C(O)(c2ccc3c(c2)OCO3)c2ccc3c(c2)OCO3)CC1`, the Activity (N2a [5]) is reported as “inactive” and the Activity (N2a [6]) is reported as “Active”.
For `O=c1c2ccccc2sn1CCc1cccc2ccccc12`, the IC50 (Monoglyceride lipase [1]) was 21.8 nM.
`O=c1c2ccccc2sn1CCc1ccc2ccccc2c1` gave an IC50 (Monoglyceride lipase [1]) of 54.2 nM.
`O=c1c2cc([N+](=O)[O-])ccc2sn1CCc1ccccc1` gave an IC50 (Monoglyceride lipase [1]) of 163 nM.
With `O=c1c2ccccc2sn1CCc1ccccc1` the Tmax [7] was 15 min, the Drug metabolism [8] was “Metabolite detected” and the Tmax [9] was 15 min. For the same compound, the Activity [10] was 61.8%, the BPR [11] was 4.5% and the Activity (N2a [5]) was “inactive”. The Activity (N2a [6]) was “Active”, the inhibition (Mus musculus) was “Active” and the Activity [12] was “Bld”. The Activity [13] was 73.4 µM.
Work on `Cn1sc2ccccc2c1=O` yielded an IC50 (Monoglyceride lipase [1]) of 59.5 nM.
In the case of `O=c1c2ccccc2sn1NCCCCCNn1sc2ccccc2c1=O`, the IC50 (Monoglyceride lipase [1]) is reported as 11.5 nM, the IC50 (Monoglyceride lipase [2]) is reported as 1460 nM and the IC50 (Monoglyceride lipase [3]) is reported as 230 nM. It also gave an IC50 (Monoglyceride lipase [4]) of 220 nM.
For `O=c1c2ccccc2sn1C1CCCCC1`, the IC50 (Monoglyceride lipase [1]) was 55.5 nM.
In the case of `O=c1c2cc(O)ccc2sn1CCc1ccccc1`, the IC50 (Monoglyceride lipase [1]) is reported as 135 nM.
With `O=c1ccsn1CCc1ccccc1` the IC50 (Monoglyceride lipase [1]) was 759 nM.
